Compounds with a hit are over-represented: about 2.1% of the library has one in this group of screens.
PAX8 reporter: PAX8 transcriptional activity inhibition; inhibition, % at 12.6 µM; 360,000 tested, 1.2% active; AID 652154; RMG-I TPO-luciferase reporter, SteadyGlo, 24 h;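 active = mean replicate inhibition at least 60% with every replicate also reaching 60%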;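 note: luciferase light reporting Pax8 driven TPO promoter activity; plate controls were median of neutral control wells for no effect and mitoxantrone controls for full effect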
LMP1 NFkB inh: Epstein-Barr LMP1 NF-kappaB reporter inhibition. 350,000 tested, 0.69% active. LMP1-induced NF-kappaB luciferase reporter cells, luminescence. inhibition, % at 12.5 µM; in the data active = inhibition above about 41%;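 note: 0% = neutral control wells and 100% = reference inhibitor control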
EWS-Fli inh: EWS/Fli transcriptional activity inhibition. A673 NR0B1-luciferase reporter, viability-normalised. 350,000 tested, 0.67% active. inhibition, % at 12.6 µM;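 active = mean inhibition of at least 50% after viability correction, with every replicate also passing that limit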;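 note: firefly luciferase signal divided by Alamar Blue viability fluorescence both relative to DMSO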
Shn3 3UTR inh: reduces Shn3 3'UTR luciferase signal in osteoblasts; 360,000 tested, 0.52% active; Clone20 osteoblast Shn3 3'UTR firefly luciferase, 24 h; inhibition, % at 12.5 µM;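 active = mean inhibition of at least 75% with every replicate also reaching 75%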;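 note: 0% = median of neutral control wells and 100% = pilot-screen positive control compound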
FN deposition inh: fibronectin deposition inhibition; 350,000 tested, 0.086% active; inhibition, % at 12.6 µM; AID 743247; AH1F fibroblasts, Alexa488-fibronectin deposition fluorescence, overnight;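 active = mean inhibition across replicates of 30% or more, regardless of how many single replicates reach that level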;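 note: positive control wells lacked labelled fibronectin entirely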
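Material: AH1F fibroblast monolayer depositing Alexa488-labelled fibronectin into matrix | Input: 10000 AH1F cells/well | Medium: DMEM plus 2% serum, read in PBS | Reagent: Alexa488-fibronectin, 24 nM final in well | Compound dosing: One dose per compound, pinned | Schedule: 1 h adhesion, overnight exposure | Measured by: Fluorescence at 485 nm excitation, 525 nm emission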
aSyn 5UTR inh: MLPCN primary screen, SNCA 5' untranslated region; alpha-synuclein 5'UTR reporter, inhibitor activity; 300,000 tested, 0.82% active; inhibition, % (tested at 7.5 µM); in the data active = inhibition above about 60%;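 note: H4 neuroglioblastoma cells stably carrying SNCA 5'UTR luciferase fusion; 0% = DMSO wells and 100% = positive control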
* = called active by the depositor.

Results for O=C(CN1C(=O)c2ccccc2S1(=O)=O)N1CCN(c2ccccc2F)CC1 ?
LMP1 NFkB inh: -2.6; Shn3 3UTR inh: -8.4; aSyn 5UTR inh: 14.3

What do the screens show for `C[C@H](CO)N1C[C@H](C)[C@@H](CN(C)C(=O)Cc2ccncc2)Oc2cc(C#CC3CCCC3)ccc2S1(=O)=O`?
PAX8 reporter: 15.7; EWS-Fli inh: 13.3; FN deposition inh: -19.5

Results for COc1ccc2[nH]c(=O)c(CN(CC3CCCO3)C(=S)Nc3ccccc3)cc2c1 (stereo unspecified) ?
PAX8 reporter: 23.1; LMP1 NFkB inh: 3.0; EWS-Fli inh: -0.6; Shn3 3UTR inh: 21.6; FN deposition inh: -8.3; aSyn 5UTR inh: 8.3

Results for COCCNC(=O)C[C@@H]1CC[C@@H]2[C@H](COc3ccc(NC(=O)c4cc(C)on4)cc3C(=O)N2C)O1 ?
PAX8 reporter: 2.0; EWS-Fli inh: 8.3; FN deposition inh: -2.4

What do the screens show for `COc1ccc(NC(=O)N(CCCN(C)C)Cc2cc3cc(OC)ccc3[nH]c2=O)cc1`?
PAX8 reporter: 5.6; LMP1 NFkB inh: 2.8; Shn3 3UTR inh: 4.3; FN deposition inh: 0.1; aSyn 5UTR inh: -37.8

Results for COc1ccc(N2CCN(C(=O)COC(=O)CCc3ccccc3)CC2)cc1 ?
PAX8 reporter: 76.9*; LMP1 NFkB inh: -1.9; EWS-Fli inh: -3.0; Shn3 3UTR inh: 3.4; FN deposition inh: 3.1

Results for C[C@@H]1CCCCO[C@@H](CN(C)Cc2ccc(C(F)(F)F)cc2)[C@H](C)CN([C@H](C)CO)C(=O)c2cc(NC(=O)c3ccccc3)ccc2O1 ?
PAX8 reporter: 90.8*; EWS-Fli inh: 21.6

Results for COc1ccc(-c2noc(CCCC(=O)NC3CCCC3)n2)cc1 ?
PAX8 reporter: 18.4; LMP1 NFkB inh: 7.6; EWS-Fli inh: 47.7; Shn3 3UTR inh: 73.6; FN deposition inh: -6.7; aSyn 5UTR inh: 62.4*

What do the screens show for `CCN(CC)c1ccc(NC2=C(Cl)C(=O)c3ccccc3C2=O)cc1`?
LMP1 NFkB inh: 80.1*; Shn3 3UTR inh: 96.6*

How did O=C(NC1CCCC1)N[C@H]1CC[C@@H](CC(=O)N2CCOCC2)O[C@@H]1CO do in these assays?
PAX8 reporter: -12.1; EWS-Fli inh: -4.0

How did COc1ccc2nc(Nc3nc(CSc4nc5ccccc5[nH]4)cc(=O)[nH]3)nc(C)c2c1 do in these assays?
PAX8 reporter: 28.7; LMP1 NFkB inh: -24.7; Shn3 3UTR inh: 41.2; FN deposition inh: -9.9; aSyn 5UTR inh: 102.6*

What do the screens show for `C[C@H](CO)N1C[C@H](C)[C@H](CN(C)C(=O)CN(C)C)Oc2cc(C#Cc3ccc(F)cc3)ccc2S1(=O)=O`?
EWS-Fli inh: 58.2*; FN deposition inh: 5.4

What do the screens show for `COc1ccc2c(C)nc(Nc3nc(C)c(C)c(=O)[nH]3)nc2c1`?
PAX8 reporter: -88.4; LMP1 NFkB inh: -166.9; Shn3 3UTR inh: 5.3; aSyn 5UTR inh: 102.5*

What do the screens show for `O=c1cc(Cl)nc2ccccn12`?
PAX8 reporter: -15.3; LMP1 NFkB inh: 71.1*; EWS-Fli inh: -0.7; Shn3 3UTR inh: -11.3; FN deposition inh: 2.0

How did COc1ccc(C#Cc2cnc3c(c2)C(=O)N([C@@H](C)CO)C[C@H](C)[C@@H](CN(C)C(=O)CN(C)C)O3)cc1 do in these assays?
EWS-Fli inh: 11.4; FN deposition inh: -1.2

How did C[C@H](CO)N1C[C@H](C)[C@H](CN(C)C(=O)Nc2ccc(F)cc2)OCCCC[C@H](C)Oc2ccc(NC(=O)Nc3ccccc3)cc2C1=O do in these assays?
PAX8 reporter: -14.5; EWS-Fli inh: -7.9; FN deposition inh: 4.3

Results for CCOC(=O)C1=C(C)Nc2ccccc2N=C1NC(=O)c1oc2ccccc2c1COC ?
PAX8 reporter: 64.6*; LMP1 NFkB inh: 8.4; EWS-Fli inh: -8.4; Shn3 3UTR inh: 4.4; FN deposition inh: 6.9

How did Cc1ccc2ccc(C(Nc3ccccc3)c3ccc(C(C)C)cc3)c(O)c2n1 (stereo unspecified) do in these assays?
PAX8 reporter: 18.1; EWS-Fli inh: 9.1; FN deposition inh: 0.0

How did C[C@@H]1CN([C@H](C)CO)C(=O)c2cc(NC(=O)c3ccccc3)ccc2O[C@@H](C)CCCCO[C@H]1CN(C)Cc1ccc(C(F)(F)F)cc1 do in these assays?
PAX8 reporter: 98.9*; EWS-Fli inh: 16.6

Results for C[C@@H]1CN([C@H](C)CO)C(=O)c2cc(NS(=O)(=O)c3ccc(F)cc3)ccc2O[C@@H](C)CCCCO[C@H]1CN(C)Cc1ccc(Cl)c(Cl)c1 ?
PAX8 reporter: 69.5*; EWS-Fli inh: 20.3; FN deposition inh: 10.0

How did Cn1nnnc1Sc1ncnc2scc(Br)c12 do in these assays?
PAX8 reporter: 56.1; LMP1 NFkB inh: 26.8; EWS-Fli inh: -1.9; Shn3 3UTR inh: 97.0*; FN deposition inh: 0.3

What do the screens show for `CN(C)C(=O)c1cccc(-c2ccc([C@@H]3[C@@H](C#N)N(C(=O)C4CCCCC4)[C@H]3CO)cc2)c1`?
PAX8 reporter: -9.7; EWS-Fli inh: -5.5; FN deposition inh: 6.0

How did COc1cc(/C=N/NS(=O)(=O)c2ccc(C)cc2)ccc1OCc1ccc(C(=O)O)cc1 do in these assays?
PAX8 reporter: 99.6*; LMP1 NFkB inh: 61.0*; Shn3 3UTR inh: 25.1; FN deposition inh: 13.2; aSyn 5UTR inh: 84.2*

Results for COc1ccc(S(=O)(=O)N2CCCCCC2)cc1C(=O)OCc1cccc(OC)c1OC ?
PAX8 reporter: 12.5; LMP1 NFkB inh: 45.9*; EWS-Fli inh: -2.9; Shn3 3UTR inh: -13.0; FN deposition inh: 3.7; aSyn 5UTR inh: 3.2

How did CCCCN(C=O)c1c(CC)nc2ccc(C(=O)Nc3cc(-c4ccccc4)ccc3OC)cn12 do in these assays?
PAX8 reporter: 74.6*; EWS-Fli inh: 14.3; Shn3 3UTR inh: 22.6; FN deposition inh: 10.2

How did COCC(=O)N(C)C[C@H]1Oc2ncc(C#C[C@@H](C)O)cc2C(=O)N([C@@H](C)CO)C[C@H]1C do in these assays?
EWS-Fli inh: -2.2; FN deposition inh: 7.3

Results for Cc1ccc(S(=O)(=O)N[C@H]2C=C[C@H](CC(=O)NCc3ccc(Cl)c(Cl)c3)O[C@@H]2CO)cc1 ?
PAX8 reporter: 24.1; EWS-Fli inh: 4.1; FN deposition inh: -8.5

How did Cc1cc(N2CCOCC2)c2c(N)c(Br)cc(C)c2n1 do in these assays?
LMP1 NFkB inh: 62.6*; Shn3 3UTR inh: 9.8; aSyn 5UTR inh: 23.2

What do the screens show for `Cc1ccc2nc(CSc3nc(C)ccc3C#N)[nH]c2c1`?
LMP1 NFkB inh: -127.8; EWS-Fli inh: -26.5; Shn3 3UTR inh: -31.7; aSyn 5UTR inh: 79.3*
